ChEMBL document CHEMBL3286275, “Identification of 1-{2-[4-chloro-1'-(2,2-dimethylpropyl)-7-hydroxy-1,2-dihydrospiro[indole-3,4'-piperidine]-1-yl]phenyl}-3-{5-chloro-[1,3]thiazolo[5,4-b]pyridin-2-yl}urea, a potent, efficacious and orally bioavailable P2Y(1) antagonist as an antiplatelet agent” (Bioorg Med Chem Lett, 2014)
pIC50: −log10 of the molar value. ≈ marks a conversion by molar mass, not a printed value. Calls of active or inactive are those of the source. The calls are words filed in the database; no cut-off is given here.

What was measured:
[1] = system: Liver microsome; experiment: Metabolic stability in rat liver microsomes assessed as compound remaining; format: ADME
Procedure, shortened: (§1)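 Liver microsome stability: percent of compound remaining after incubation with […] (3 µM microsomes in some cases).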

[2] = system: Liver microsome; experiment: Metabolic stability in human liver microsomes assessed as compound remaining; format: ADME; procedure, shortened: as §1
[3] = system: Platelet; experiment: Inhibition of ADP-induced platelet aggregation in platelet-rich human plasma; format: functional
Procedure, shortened: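 Human platelet-rich plasma; aggregation triggered by 10 µM ADP; IC50 determined.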

[4] = target: P2Y purinoceptor 1 (Homo sapiens, UniProt P47900); experiment: Antagonist activity at P2Y1 receptor in human platelets by FLIPR assay in presence of 2-methylthio-ADP
Sequence of P2Y purinoceptor 1 (P47900 whole entry): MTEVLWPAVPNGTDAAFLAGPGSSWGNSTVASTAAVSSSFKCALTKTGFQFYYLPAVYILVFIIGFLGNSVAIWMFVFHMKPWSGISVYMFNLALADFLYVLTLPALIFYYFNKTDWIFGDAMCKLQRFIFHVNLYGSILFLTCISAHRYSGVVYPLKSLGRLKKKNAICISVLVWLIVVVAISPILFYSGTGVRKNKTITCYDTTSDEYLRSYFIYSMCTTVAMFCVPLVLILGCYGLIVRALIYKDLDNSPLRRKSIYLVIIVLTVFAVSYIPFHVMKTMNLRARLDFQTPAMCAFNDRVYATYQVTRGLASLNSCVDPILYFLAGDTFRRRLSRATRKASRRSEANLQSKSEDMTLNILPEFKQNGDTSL
Procedure, shortened: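 Washed human platelets with endogenous P2Y1; calcium signalling read by FLIPR with reduced protein (~0.1% BSA); agonist 2-methylthio-ADP at 1 µM; IC50 given as mean ± SD.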

[5] = system: Rattus norvegicus; experiment: Antithrombotic activity in po dosed pentobarbital anesthetized rat assessed as reduction in FeCl2-induced thrombus weight administered 1 hr prior to FeCl2 challenge
[6] = Aqueous solubility of the compound at pH 3.9; format: physicochemical; conditions: aqueous medium, read-out: Activity
Procedure, shortened: (§2)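 Aqueous solubility taken on crystalline material: free base at pH 6.5, mono-methanesulfonic acid salt at pH 3.9.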

[7] = system: Rattus norvegicus; experiment: Toxicity in rat assessed as prolongation of mesentric bleeding time at 10 mg/kg, po relative to control; format: organism-based; set-up: dose 10 mg/kg, route oral; conditions: in vivo
Procedure, shortened: (§3)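 Pentobarbital-anesthetized rats dosed by oral gavage 1 h before bleeding-time induction. Vehicle was 1 ml/kg of 10% N,N-dimethylacetamide/90% dextrose 5% water, and compound was given at 0.3, 1, 3 and 10 mg/kg. Cuticle and mesenteric bleeding times were measured and expressed as fold prolongation relative to vehicle. Group sizes were indicated per group.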

[8] = system: Rattus norvegicus; experiment: Toxicity in rat assessed as prolongation of cuticle bleeding time at 10 mg/kg, po relative to control; format: organism-based; set-up: dose 10 mg/kg, route oral; conditions: in vivo; procedure, shortened: as §3
[9] = system: Rattus norvegicus; experiment: Antiplatelet activity in pentobarbital anesthetized rat assessed as reduction in platelet aggregation at 10 mg/kg, po; format: functional; set-up: scale not given: the % may be the effect or the level left
Procedure, shortened: (§4)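 Pentobarbital-anesthetized rats; vehicle (1 ml/kg of 10% N,N-dimethylacetamide/90% dextrose 5% water) or 0.3, 1, 3, 10 mg/kg by oral gavage 1 h before FeCl2-induced carotid thrombosis or cuticle/mesenteric bleeding time. End points were thrombus weight and blood flow. Blood was drawn at the end of the thrombosis protocol for ex vivo aggregation. ID50 values derived; SEM reported.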

[10] = system: Rattus norvegicus; experiment: Antithrombotic activity in pentobarbital anesthetized rat assessed as reduction in FeCl2-induced thrombus weight at 10 mg/kg, po administered 1 hr prior to FeCl2 challenge; format: functional; set-up: scale not given: the % may be the effect or the level left; procedure, shortened: as §4
[11] = system: Rattus norvegicus; experiment: Antithrombotic activity in pentobarbital anesthetized rat assessed as preservation of blood flow at 10 mg/kg, po administered 1 hr prior to FeCl2 challenge; format: functional, organism-based; set-up: dose 10 mg/kg; procedure, shortened: as §4
[12] = system: Rattus norvegicus; experiment: Toxicity in po dosed pentobarbital anesthetized rat assessed as prolongation of bleeding time measured after 1 hr; format: organism-based; conditions: in vivo; procedure, shortened: as §4
[13] = system: Rattus norvegicus; experiment: Ex vivo inhibition of platelet aggregation in po dosed pentobarbital anesthetized rat administered 1 hr prior to FeCl2 challenge; format: functional; procedure, shortened: as §4
[14] = system: Rattus norvegicus; experiment: Antithrombotic activity in po dosed pentobarbital anesthetized rat assessed as maintainance of blood flow administered 1 hr prior to FeCl2 challenge; format: functional, organism-based; procedure, shortened: as §4
[15] = system: Blood; experiment: Drug uptake in rat blood at 10 mg/kg, po; format: ADME, organism-based; set-up: dose 10 mg/kg, route oral; conditions: in vivo, read-out: Drug uptake
[16] = system: Blood; experiment: Drug uptake in rat blood at 3 mg/kg, po; format: ADME, organism-based; set-up: dose 3 mg/kg, route oral; conditions: in vivo, read-out: Drug uptake
[17] = system: Blood; experiment: Drug uptake in rat blood at 1 mg/kg, po; format: ADME, organism-based; set-up: dose 1 mg/kg, route oral; conditions: in vivo, read-out: Drug uptake
[18] = system: Blood; experiment: Drug uptake in rat blood at 0.3 mg/kg, po; format: ADME, organism-based; set-up: dose 0.3 mg/kg, route oral; conditions: in vivo, read-out: Drug uptake
[19] = Oral bioavailability in cynomolgus monkey at 5 mg/kg; format: ADME, organism-based, Macaca fascicularis; conditions: in vivo
Procedure, shortened: (§5)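 Dog and cynomolgus PK used the methanesulfonic acid salt at 0.2 mg/kg IV and 5 mg/kg PO; clearance, Vdss, half-life and oral bioavailability determined.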

[20] = Oral bioavailability in dog at 5 mg/kg; format: ADME, organism-based, Canis lupus familiaris; conditions: in vivo; procedure, shortened: as §5
[21] = Half life in cynomolgus monkey at 0.2 mg/kg, iv and 5 mg/kg, po; format: ADME, organism-based, Macaca fascicularis; conditions: in vivo; procedure, shortened: as §5
[22] = Half life in dog at 0.2 mg/kg, iv and 5 mg/kg, po; format: ADME, organism-based, Canis lupus familiaris; conditions: in vivo; procedure, shortened: as §5
[23] = Volume of distribution at steady state in cynomolgus monkey at 0.2 mg/kg, iv and 5 mg/kg, po; format: ADME, organism-based, Macaca fascicularis; conditions: in vivo, read-out: Vdss; procedure, shortened: as §5
[24] = Volume of distribution at steady state in dog at 0.2 mg/kg, iv and 5 mg/kg, po; format: ADME, organism-based, Canis lupus familiaris; conditions: in vivo, read-out: Vdss; procedure, shortened: as §5
[25] = Clearance in cynomolgus monkey at 0.2 mg/kg, iv and 5 mg/kg, po; format: ADME, organism-based, Macaca fascicularis; conditions: in vivo; procedure, shortened: as §5
[26] = Clearance in dog at 0.2 mg/kg, iv and 5 mg/kg, po; format: ADME, organism-based, Canis lupus familiaris; conditions: in vivo; procedure, shortened: as §5
[27] = Plasma protein binding in rat; format: ADME, cell-free; conditions: read-out: PPB (converted)
[28] = Plasma protein binding in rabbit; format: ADME, cell-free, Oryctolagus cuniculus; conditions: read-out: PPB (converted)
[29] = Plasma protein binding in human; format: ADME, cell-free; conditions: read-out: PPB (converted)
[30] = system: Oryctolagus cuniculus; experiment: Cardiotoxicity in rabbit assessed as increase in QTc at 10 to 30 mg/kg, iv by surface electrocardiography; format: toxicity, organism-based; set-up: dose 10-30 mg/kg, route intravenous; conditions: in vivo
Procedure, shortened: (§6)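 Anesthetized rabbits given IV doses of 3, 10 and 30 mg/kg in increasing order; plasma concentrations measured; PR, QRS and QTc intervals read by surface ECG.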

[31] = system: Oryctolagus cuniculus; experiment: Cardiotoxicity in rabbit assessed as QRS interval at 3 to 30 mg/kg, iv by surface electrocardiography; format: toxicity, organism-based; set-up: dose 3-30 mg/kg, route intravenous; conditions: in vivo; procedure, shortened: as §6
[32] = system: Oryctolagus cuniculus; experiment: Cardiotoxicity in rabbit assessed as PR interval at 3 to 30 mg/kg, iv by surface electrocardiography; format: toxicity, organism-based; set-up: dose 3-30 mg/kg, route intravenous; conditions: in vivo; procedure, shortened: as §6
[33] = system: Plasma; experiment: Plasma concentration in rabbit at 30 mg/kg, iv; format: ADME, organism-based, Oryctolagus cuniculus; set-up: dose 30 mg/kg, route intravenous; conditions: in vivo; procedure, shortened: as §6
[34] = system: Plasma; experiment: Plasma concentration in rabbit at 3 mg/kg, iv; format: ADME, organism-based, Oryctolagus cuniculus; set-up: dose 3 mg/kg, route intravenous; conditions: in vivo; procedure, shortened: as §6
[35] = system: Plasma; experiment: Plasma concentration in rabbit at 10 mg/kg, iv; format: ADME, organism-based, Oryctolagus cuniculus; set-up: dose 10 mg/kg, route intravenous; conditions: in vivo; procedure, shortened: as §6
[36] = target: hERG (KCNH2) (Homo sapiens, UniProt Q12809); experiment: Inhibition of human ERG channel at 1 uM by patch clamp technique
Sequence of hERG (KCNH2) (Q12809 whole entry): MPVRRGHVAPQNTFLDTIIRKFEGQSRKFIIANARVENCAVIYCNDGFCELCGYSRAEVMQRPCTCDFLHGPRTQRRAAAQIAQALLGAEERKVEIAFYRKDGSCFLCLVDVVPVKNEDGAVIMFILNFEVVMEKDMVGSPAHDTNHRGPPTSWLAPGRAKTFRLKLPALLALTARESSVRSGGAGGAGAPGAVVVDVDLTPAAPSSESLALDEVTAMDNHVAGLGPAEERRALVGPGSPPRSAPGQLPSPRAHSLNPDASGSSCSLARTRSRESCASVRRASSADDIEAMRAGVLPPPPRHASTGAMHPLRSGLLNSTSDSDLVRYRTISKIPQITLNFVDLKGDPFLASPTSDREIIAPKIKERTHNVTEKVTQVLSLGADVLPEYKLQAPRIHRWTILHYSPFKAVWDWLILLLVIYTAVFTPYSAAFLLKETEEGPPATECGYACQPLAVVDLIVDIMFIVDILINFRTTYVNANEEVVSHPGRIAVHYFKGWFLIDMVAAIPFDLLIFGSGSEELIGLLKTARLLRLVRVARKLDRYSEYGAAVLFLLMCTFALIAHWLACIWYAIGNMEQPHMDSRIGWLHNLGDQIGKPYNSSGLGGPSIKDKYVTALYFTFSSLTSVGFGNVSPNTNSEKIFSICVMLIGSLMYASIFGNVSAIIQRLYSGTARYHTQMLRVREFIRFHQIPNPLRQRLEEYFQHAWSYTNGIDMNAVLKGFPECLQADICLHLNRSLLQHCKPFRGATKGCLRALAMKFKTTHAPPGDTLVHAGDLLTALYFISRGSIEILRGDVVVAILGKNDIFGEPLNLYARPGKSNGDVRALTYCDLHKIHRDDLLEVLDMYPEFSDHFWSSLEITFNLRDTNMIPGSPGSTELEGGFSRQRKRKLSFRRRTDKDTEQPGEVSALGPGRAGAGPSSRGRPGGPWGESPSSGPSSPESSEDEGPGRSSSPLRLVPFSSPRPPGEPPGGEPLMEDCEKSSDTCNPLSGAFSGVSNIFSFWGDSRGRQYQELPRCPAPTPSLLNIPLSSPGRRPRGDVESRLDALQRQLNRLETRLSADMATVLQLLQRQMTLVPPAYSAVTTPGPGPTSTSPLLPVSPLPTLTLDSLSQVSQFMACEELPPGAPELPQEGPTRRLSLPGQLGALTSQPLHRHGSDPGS
Procedure, shortened: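 hERG current measured in vitro by patch clamp at 1 µM.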

[37] = target: T1, P2X purinoceptor 1 (Homo sapiens, UniProt P51575); experiment: Antagonist activity at P2X1 receptor (unknown origin) by FLIPR assay
T1 sequence (P51575 whole entry): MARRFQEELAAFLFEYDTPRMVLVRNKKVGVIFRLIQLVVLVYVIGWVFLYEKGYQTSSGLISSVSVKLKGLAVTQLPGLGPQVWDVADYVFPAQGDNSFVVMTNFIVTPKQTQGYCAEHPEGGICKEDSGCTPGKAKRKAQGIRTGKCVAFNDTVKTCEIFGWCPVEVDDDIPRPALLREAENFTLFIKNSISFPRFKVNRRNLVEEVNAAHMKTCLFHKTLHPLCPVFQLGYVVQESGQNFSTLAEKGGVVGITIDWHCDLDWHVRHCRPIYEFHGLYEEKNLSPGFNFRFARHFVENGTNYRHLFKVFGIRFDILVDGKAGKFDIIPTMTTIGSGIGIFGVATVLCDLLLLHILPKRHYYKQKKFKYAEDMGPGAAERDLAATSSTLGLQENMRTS

[38] = target: P2Y purinoceptor 2 (Homo sapiens, UniProt P41231); experiment: Antagonist activity at P2Y2 receptor (unknown origin)
Sequence of P2Y purinoceptor 2 (P41231 whole entry): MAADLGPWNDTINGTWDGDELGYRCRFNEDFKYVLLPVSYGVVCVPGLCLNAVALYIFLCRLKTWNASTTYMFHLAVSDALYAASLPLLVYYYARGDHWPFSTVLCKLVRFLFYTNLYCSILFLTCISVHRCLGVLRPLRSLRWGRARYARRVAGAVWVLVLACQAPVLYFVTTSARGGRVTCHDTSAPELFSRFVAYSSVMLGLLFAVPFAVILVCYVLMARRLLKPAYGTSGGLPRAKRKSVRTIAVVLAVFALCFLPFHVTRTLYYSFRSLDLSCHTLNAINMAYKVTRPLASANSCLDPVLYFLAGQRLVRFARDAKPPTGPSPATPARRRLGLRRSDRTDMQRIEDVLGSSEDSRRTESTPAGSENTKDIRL

[39] = target: P2Y purinoceptor 12 (Homo sapiens, UniProt Q9H244); experiment: Antagonist activity at P2Y12 receptor (unknown origin)
Sequence of P2Y purinoceptor 12 (Q9H244 whole entry): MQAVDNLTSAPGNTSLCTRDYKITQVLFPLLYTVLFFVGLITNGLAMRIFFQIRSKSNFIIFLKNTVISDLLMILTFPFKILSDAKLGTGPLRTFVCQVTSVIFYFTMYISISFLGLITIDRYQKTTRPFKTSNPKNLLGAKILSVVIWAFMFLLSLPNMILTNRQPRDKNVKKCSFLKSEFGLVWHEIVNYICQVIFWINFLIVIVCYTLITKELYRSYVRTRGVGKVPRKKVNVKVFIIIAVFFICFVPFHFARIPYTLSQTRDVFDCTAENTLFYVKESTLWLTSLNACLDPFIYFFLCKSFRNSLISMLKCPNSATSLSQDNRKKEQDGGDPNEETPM

[40] = Aqueous solubility of the compound at pH 6.5; format: physicochemical; conditions: aqueous medium; procedure, shortened: as §2

Structure (SMILES): CC(C)(C)CN1CCC2(CC1)CN(c1ccccc1NC(=O)Nc1csc(Cl)n1)c1c(O)ccc(Cl)c12
- Stability [1]: 66%
- Stability [2]: 87%
- pIC50 [3]: 6.77
- pIC50 [4]: 10.52

Structure (SMILES): CC(C)(C)CN1CCC2(CC1)CN(c1ccccc1NC(=O)Nc1ccc(OC(F)(F)F)cc1)c1ccccc12
- pIC50 [5]: 6.33

Structure (SMILES): CC(C)(C)CN1CCC2(CC1)CN(c1ccccc1NC(=O)Nc1ccc(OC(F)(F)F)cc1)c1c(O)ccc(C(F)(F)F)c12
- Stability [1]: 98%
- Stability [2]: 100%
- pIC50 [3]: 6.89
- pIC50 [4]: 9.85

Structure (SMILES): CC(C)(C)CN1CCC2(CC1)CN(c1ccccc1NC(=O)Nc1nc3ccc(F)cc3s1)c1c(O)ccc(Cl)c12
- Stability [1]: 89%
- Stability [2]: 100%
- pIC50 [3]: 6.64
- pIC50 [4]: 10.22

Structure (SMILES): COC(=O)c1ccc(O)c2c1C1(CCN(CC(C)(C)C)CC1)CN2c1ccccc1NC(=O)Nc1ccc(OC(F)(F)F)cc1
- Stability [1]: 57%
- Stability [2]: 48%
- pIC50 [3]: 6.15
- pIC50 [4]: 9.82

Structure (SMILES): CC(C)(C)CN1CCC2(CC1)CN(c1ccccc1NC(=O)Nc1nc3ccc(Cl)cc3s1)c1c(O)ccc(Cl)c12
- Stability [1]: 93%
- Stability [2]: 96%
- pIC50 [3]: 6.49
- pIC50 [4]: 9.77

Structure (SMILES): CC(C)(C)CN1CCC2(CC1)CN(c1ccccc1NC(=O)Nc1ccc(OC(F)(F)F)cc1)c1c(O)ccc(F)c12
- Stability [1]: 70%
- Stability [2]: 78%
- pIC50 [3]: 6.04
- pIC50 [4]: 9.43

Structure (SMILES): CC(C)(C)CN1CCC2(CC1)CN(c1ccccc1NC(=O)Nc1nc3ccc(Cl)nc3s1)c1c(O)ccc(Cl)c12
- solubility [6]: 680 µg/mL (≈ 1110 µM)
- fold change (FC) [7]: 2.2
- fold change (FC) [8]: 2.5
- Activity [9]: 74%
- Activity [10]: 66%
- Activity [11]: Active
- Activity [12]: Dose-dependent effect
- Activity [13]: Dose-dependent effect
- ED50 ([13]; read-out: ID50 (the source's name)): 6.6 mg/kg
- Activity [14]: Dose-dependent effect
- pIC50 [5]: 6.89
- ED50 ([5]; po, read-out: ID50): 7.3 mg/kg
- concentration [15]: 240 nM
- concentration [16]: 81 nM
- concentration [17]: 39 nM
- concentration [18]: 7 nM
- bioavailability [19]: 22%
- bioavailability [20]: 27%
- half-life [21]: 8.2 h
- half-life [22]: 9.4 h
- Vd [23]: 3.3 L/kg
- Vd [24]: 2.5 L/kg
- clearance [25]: 7.7 mL/min/kg
- clearance [26]: 4 mL/min/kg
- fraction unbound [27]: 0.002
- fraction unbound [28]: 0.007
- fraction unbound [29]: 0.007
- Activity [30]: Non-toxic
- Activity [31]: Non-toxic
- Activity [32]: Non-toxic
- concentration [33]: 158000 nM
- concentration [34]: 24000 nM
- concentration [35]: 62000 nM
- inhibition at 1 µM [36]: 96%
- pIC50 [37]: 6.74
- pIC50 [38]: < 5.00
- pIC50 [39]: < 5.00
- Stability [1]: 93%
- Stability [2]: 94%
- pIC50 [3]: 6.89
- pIC50 [4]: 9.92
- solubility [40]: < 1 µg/mL

Structure (SMILES): CC(C)(C)CN1CCC2(CC1)CN(c1ccccc1NC(=O)Nc1ccc(OC(F)(F)F)cc1)c1cccc(O)c12
- pIC50 [4]: < 6.82
